Measured values taken from ChEMBL document CHEMBL1667767, “Triazole incorporated pyridazinones as a new class of antihypertensive agents: design, synthesis and in vivo screening” (2011).

Legend:
Rattus norvegicus [1] = experiment: Antihypertensive activity against methyl prednisolone acetate-induced hypertension in albino rat assessed as reduction in mean arterial pressure at 20 mg/kg, ip after 1 hr by tail-cuff method; type: functional, Artery; parameters: scale not given: the % may be the effect or the level left; conditions: route intraperitoneal
Procedure, shortened: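 Rats were albino, 200–250 g, and restrainer-trained for 10 min/day over 1 week. They were made hypertensive with s.c. methyl prednisolone acetate at 20 mg/kg/wk for 2 weeks. Each compound was suspended in 1% CMC and given i.p. at 20 mg/kg. Mean arterial BP was measured 1 h after dosing in conscious animals by CODA tail-cuff. Data are mean ± SEM, analysed by ANOVA and Dunnett test against the hypertensive control.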

Rattus norvegicus [2] = experiment: Antihypertensive activity against methyl prednisolone acetate-induced hypertension in albino rat assessed as reduction in mean arterial pressure at 14 mg/kg, ip after 1 hr by tail-cuff method; type: functional, Artery; parameters: scale not given: the % may be the effect or the level left; conditions: route intraperitoneal
Procedure, shortened: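 Albino rats of 200–250 g were trained in a restrainer for 10 min daily for 1 week. Hypertension was induced by s.c. methyl prednisolone acetate at 20 mg/kg/wk for 2 weeks, with an untreated control group kept alongside. Drug was given i.p. and mean arterial BP was read 1 h later in conscious rats by CODA tail-cuff. Results are mean ± SEM, compared with the hypertensive control by ANOVA and Dunnett test.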

SMILES: CC(C)Cc1ccc(C2=NN(c3n[nH]c(=S)n3-c3ccc(Cl)cc3)C(=O)CC2)cc1
- Activity (Rattus norvegicus [1]): 15.85%

SMILES: Cc1ccc(C2=NN(c3n[nH]c(=S)n3-c3ccccc3)C(=O)CC2)cc1
- Activity (Rattus norvegicus [1]): 27.3%

SMILES: CCc1ccc(C2=NN(c3n[nH]c(=S)n3-c3ccc(C)cc3)C(=O)CC2)cc1
- Activity (Rattus norvegicus [1]): 32.97%

SMILES: O=C1CCC(c2ccc(-c3ccccc3)cc2)=NN1c1n[nH]c(=S)n1-c1ccccc1
- Activity (Rattus norvegicus [1]): 10.67%

SMILES: Cc1ccc(-n2c(N3N=C(c4ccc(-c5ccccc5)cc4)CCC3=O)n[nH]c2=S)cc1
- Activity (Rattus norvegicus [1]): 13.13%

SMILES: O=C1CCC(c2ccccc2)=NN1c1n[nH]c(=S)n1-c1ccccc1
- Activity (Rattus norvegicus [1]): 30.01%

SMILES: Cc1ccc(-n2c(N3N=C(c4ccc(CC(C)C)cc4)CCC3=O)n[nH]c2=S)cc1
- Activity (Rattus norvegicus [1]): 12.5%

SMILES: COc1ccc(C2=NN(c3n[nH]c(=S)n3-c3ccccc3)C(=O)CC2)cc1
- Activity (Rattus norvegicus [1]): 32.48%

SMILES: CCc1ccc(C2=NN(c3n[nH]c(=S)n3-c3ccc(Cl)cc3)C(=O)CC2)cc1
- Activity (Rattus norvegicus [1]): 42.11%

SMILES: Cc1ccc(C2=NN(c3n[nH]c(=S)n3-c3ccc(Cl)cc3)C(=O)CC2)cc1
- Activity (Rattus norvegicus [1]): 41.84%

SMILES: CC(C)NCC(O)COc1cccc2ccccc12 (configuration not stated) [PROPRANOLOL]
- Activity (Rattus norvegicus [2]): 41.4%

SMILES: CC(C)Cc1ccc(C2=NN(c3n[nH]c(=S)n3-c3ccccc3)C(=O)CC2)cc1
- Activity (Rattus norvegicus [1]): 30.51%

SMILES: CCc1ccc(C2=NN(c3n[nH]c(=S)n3-c3ccccc3)C(=O)CC2)cc1
- Activity (Rattus norvegicus [1]): 38.88%

SMILES: COc1ccc(C2=NN(c3n[nH]c(=S)n3-c3ccc(C)cc3)C(=O)CC2)cc1
- Activity (Rattus norvegicus [1]): 40.98%

SMILES: Cc1ccc(C2=NN(c3n[nH]c(=S)n3-c3ccc(C)cc3)C(=O)CC2)cc1
- Activity (Rattus norvegicus [1]): 31.25%

SMILES: Cc1ccc(-n2c(N3N=C(c4ccc(Cl)cc4)CCC3=O)n[nH]c2=S)cc1
- Activity (Rattus norvegicus [1]): 11.53%

SMILES: COc1ccc(C2=NN(c3n[nH]c(=S)n3-c3ccc(Cl)cc3)C(=O)CC2)cc1
- Activity (Rattus norvegicus [1]): 16.09%

SMILES: O=C1CCC(c2ccc(Cl)cc2)=NN1c1n[nH]c(=S)n1-c1ccccc1
- Activity (Rattus norvegicus [1]): 12.52%

SMILES: O=C1CCC(c2ccccc2)=NN1c1n[nH]c(=S)n1-c1ccc(Cl)cc1
- Activity (Rattus norvegicus [1]): 24.84%

SMILES: Cc1ccc(-n2c(N3N=C(c4ccccc4)CCC3=O)n[nH]c2=S)cc1
- Activity (Rattus norvegicus [1]): 38.83%

SMILES: O=C1CCC(c2ccc(-c3ccccc3)cc2)=NN1c1n[nH]c(=S)n1-c1ccc(Cl)cc1
- Activity (Rattus norvegicus [1]): 14.37%

SMILES: O=C1CCC(c2ccc(Cl)cc2)=NN1c1n[nH]c(=S)n1-c1ccc(Cl)cc1
- Activity (Rattus norvegicus [1]): 11.29%
